According to PMC4540355 (Biochemistry, 2009):
Values belong to the molecule of their own block, whether it stands above or below them.

How the values were obtained:
[1] = molecular target: T1, skelemin binding to αIIbβ3 (Mus musculus, UniProt Q62234); design: species or system human
T1 sequence (Q62234 1113-1666): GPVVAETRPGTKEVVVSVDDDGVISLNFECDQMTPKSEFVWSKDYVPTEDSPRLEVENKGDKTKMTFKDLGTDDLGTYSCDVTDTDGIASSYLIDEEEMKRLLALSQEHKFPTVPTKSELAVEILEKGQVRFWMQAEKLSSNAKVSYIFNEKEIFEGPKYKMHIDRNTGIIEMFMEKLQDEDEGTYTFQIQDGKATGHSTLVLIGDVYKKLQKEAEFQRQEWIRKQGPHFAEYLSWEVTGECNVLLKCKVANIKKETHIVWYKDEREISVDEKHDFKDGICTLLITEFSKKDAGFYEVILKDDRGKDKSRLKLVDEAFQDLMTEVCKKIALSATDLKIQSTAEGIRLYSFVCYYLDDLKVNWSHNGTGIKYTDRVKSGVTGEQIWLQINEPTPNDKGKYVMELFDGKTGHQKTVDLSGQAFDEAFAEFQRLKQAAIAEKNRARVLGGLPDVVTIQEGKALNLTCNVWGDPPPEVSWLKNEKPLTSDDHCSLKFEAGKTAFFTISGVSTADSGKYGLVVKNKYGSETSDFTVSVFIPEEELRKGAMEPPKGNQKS

[2] = molecular target: T2, skelemin fragment (Mus musculus, UniProt Q62234); assay: Solid-phase assay: binding of [125I]skelemin to peptides coated on wells; details: wells coated with peptide 20 μg/mL, postcoated with 1% BSA
T2 sequence (Q62234 1113-1666): T1 sequence (Q62234 1113-1666)
Procedure, shortened: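 Mouse skelemin fragment (residues 1113–1666) made as a GST fusion, cut free with thrombin and radioiodinated. Wells coated with wild-type or mutant αIIb 989–1008 peptide at 20 μg/mL, postcoated with 1% BSA, then given various concentrations of [125I]skelemin. Bound radioactivity counted.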

[3] = molecular target: fibrin monomer with both fibrinopeptides A and B cleaved (human) (UniProt P02671); assay: solid-phase binding assay with 125I-labelled protein
[4] = molecular target: fibrinogen D100 (100 kDa) fragment (human); assay: as above
[5] = molecular target: human fibrinogen, depleted of fibronectin and plasminogen (human) (UniProt P02671); assay: as above
[6] = molecular target: T2, skelemin fragment; type: binding
Procedure, shortened: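 CM5 chip carried amine-coupled skelemin fragment (~900 RU). αIIb 989–1008 peptide at 0, 10, 20, 40, 100 and 200 μM in HBS-P with 1 mM Ca2+ and 1 mM Mg2+, injected at 5 μL/min for 10 min. Signal corrected against an EDC/NHS-activated, ethanolamine-blocked blank cell. Kd from best fit to an interaction model.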

[7] = molecular target: cellulose-bound αIIb 9-mer peptide with Arg995 substituted with Ala (human) (UniProt P08514); assay: peptide or protein array
[8] = molecular target: cellulose-bound αIIb 9-mer peptide with Arg997 substituted with Ala (human) (UniProt P08514); assay: peptide or protein array
[9] = molecular target: αIIb 9-mer peptides with mutations of Val990, Phe992, and Leu1000; assay: peptide or protein array
[10] = molecular target: platelet integrin αIIbβ3 (human) (UniProt P05106); assay: solid-phase binding assay with 125I-labelled protein
[11] = system: αIIbβ3; type: binding, human; details: integrin adsorbed on plastic without ligand
[12] = system: αIIbβ3; type: binding, human
Procedure, shortened: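 αIIbβ3 purified from human platelets on Concanavalin A-agarose. Passed at 0, 50, 100, 200 and 500 μg/mL in HBS-P with 1 mM Ca2+/Mg2+ over amine-coupled skelemin fragment (~900 RU), with a fibrinogen parallel cell (~1300 RU) checking resting state. For activation, DTT 3 mM final, 15 min at 4 °C, then extensive dialysis; activated integrin injected 5 min at 10 μL/min. Blank-cell corrected.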

human fibrinogen, depleted of fibronectin and plasminogen (human), sequence (P02671 36-866, chain 1 of 3): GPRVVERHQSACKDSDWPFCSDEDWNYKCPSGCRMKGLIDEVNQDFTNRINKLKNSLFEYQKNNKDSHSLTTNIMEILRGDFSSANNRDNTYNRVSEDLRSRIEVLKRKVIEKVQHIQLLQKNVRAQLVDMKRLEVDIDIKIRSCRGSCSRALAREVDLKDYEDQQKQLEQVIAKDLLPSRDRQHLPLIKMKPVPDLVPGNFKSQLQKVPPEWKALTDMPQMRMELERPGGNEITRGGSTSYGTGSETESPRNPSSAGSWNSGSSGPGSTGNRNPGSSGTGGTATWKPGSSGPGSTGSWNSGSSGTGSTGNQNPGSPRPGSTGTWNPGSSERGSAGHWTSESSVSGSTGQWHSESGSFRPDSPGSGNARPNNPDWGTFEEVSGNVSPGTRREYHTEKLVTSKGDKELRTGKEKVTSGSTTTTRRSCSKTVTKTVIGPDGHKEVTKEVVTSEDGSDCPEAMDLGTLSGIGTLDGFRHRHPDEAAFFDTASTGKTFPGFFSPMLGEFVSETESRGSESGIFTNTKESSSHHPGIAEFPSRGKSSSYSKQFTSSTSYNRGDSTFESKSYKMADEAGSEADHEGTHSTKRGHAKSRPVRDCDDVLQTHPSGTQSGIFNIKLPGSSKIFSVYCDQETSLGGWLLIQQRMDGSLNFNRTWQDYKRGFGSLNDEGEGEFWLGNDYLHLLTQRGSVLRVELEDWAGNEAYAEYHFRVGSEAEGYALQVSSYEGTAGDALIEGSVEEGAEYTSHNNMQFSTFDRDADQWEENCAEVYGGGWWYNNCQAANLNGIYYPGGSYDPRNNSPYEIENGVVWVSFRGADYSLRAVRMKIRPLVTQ
human fibrinogen, depleted of fibronectin and plasminogen (human), sequence (P02675 45-491, chain 2 of 3, further chain): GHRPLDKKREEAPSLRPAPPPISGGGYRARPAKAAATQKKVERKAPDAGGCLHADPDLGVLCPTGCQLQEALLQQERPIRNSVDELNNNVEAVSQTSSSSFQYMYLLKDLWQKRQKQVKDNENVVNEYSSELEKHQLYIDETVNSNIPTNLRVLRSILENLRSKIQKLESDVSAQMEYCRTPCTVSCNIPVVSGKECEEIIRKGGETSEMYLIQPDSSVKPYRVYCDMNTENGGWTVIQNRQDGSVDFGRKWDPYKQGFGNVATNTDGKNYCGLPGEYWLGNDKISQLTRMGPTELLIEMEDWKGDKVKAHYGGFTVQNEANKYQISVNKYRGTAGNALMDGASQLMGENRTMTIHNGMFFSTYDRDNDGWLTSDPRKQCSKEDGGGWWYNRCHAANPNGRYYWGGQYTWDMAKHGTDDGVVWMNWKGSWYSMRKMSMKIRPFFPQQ
human fibrinogen, depleted of fibronectin and plasminogen (human), sequence (P02679 27-453, chain 3 of 3, further chain): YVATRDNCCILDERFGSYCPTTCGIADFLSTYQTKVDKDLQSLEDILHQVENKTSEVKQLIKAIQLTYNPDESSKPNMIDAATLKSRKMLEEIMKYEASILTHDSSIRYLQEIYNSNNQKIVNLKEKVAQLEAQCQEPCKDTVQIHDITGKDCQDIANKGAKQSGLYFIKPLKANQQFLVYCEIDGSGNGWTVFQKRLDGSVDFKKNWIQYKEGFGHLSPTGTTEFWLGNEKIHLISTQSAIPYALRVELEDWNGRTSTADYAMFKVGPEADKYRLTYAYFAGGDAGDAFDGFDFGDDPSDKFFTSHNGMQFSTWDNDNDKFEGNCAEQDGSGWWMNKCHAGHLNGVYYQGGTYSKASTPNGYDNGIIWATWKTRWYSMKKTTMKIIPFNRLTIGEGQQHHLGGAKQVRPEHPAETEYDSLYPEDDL
fibrin monomer with both fibrinopeptides A and B cleaved (human), sequence (P02671 36-866, chain 1 of 3): as the sequence (P02671 36-866, chain 1 of 3) above
fibrin monomer with both fibrinopeptides A and B cleaved (human), sequence (P02675 45-491, chain 2 of 3, further chain): as the sequence (P02675 45-491, chain 2 of 3, further chain) above
fibrin monomer with both fibrinopeptides A and B cleaved (human), sequence (P02679 27-453, chain 3 of 3, further chain): as the sequence (P02679 27-453, chain 3 of 3, further chain) above

- Overall activity relative to the wild-type counterpart ([1]; skelemin binding and inhibition): residual activity
- Binding of [125I]skelemin to immobilized peptide [2]: still further loss
Molecule: GY^715 WALLITIADAKEFAKF^730 [β3 mutant 2]

- Binding of [125I]skelemin to immobilized peptide [2]: reduced level of skelemin binding
Molecule: GY^715 WALLITIADRKEFAKF^730 [β3 mutant 1]

The remaining lines, values behind:

Molecule: platelet integrin αIIbβ3 (from UniProt P05106 27-788) (complex)
- amount of αIIbβ3 bound [3]: 76 ng
- amount of αIIbβ3 bound [4]: 76 ng
- amount of αIIbβ3 bound [5]: 76 ng

Molecule: KVGFFKANAPALEEDDEEGE [mutant αIIb peptide]
- Binding to skelemin coupled to the chip (SPR) [6]: did not bind
- Inhibition of skelemin binding to αIIbβ3 prebound to ligands ([1]; mutant peptide): did not inhibit
- Binding of [125I]skelemin to immobilized peptide [2]: lost the ability to bind

B1: recombinant fragment spanning immunoglobulin C2-like motifs 3–7 of mouse skelemin (domain or fragment)
chain: T1 sequence (Q62234 1113-1666)
modifications: 125I label (IODO-GEN) where used as [125I]skelemin
- reduction of binding against the wild-type peptide [7]: 70%
- reduction of binding against the wild-type peptide [8]: 70%
- reduction of binding against the wild-type peptide [9]: 40 to 50%
- Kd, high-affinity class of binding sites [10]: 123 nM
- Kd, low-affinity class of binding sites [10]: 1100 nM
- N, high-affinity interaction (skelemin to receptor) (skelemin per receptor) [10]: 1
- N, low-affinity interaction (skelemin to receptor) (skelemin per receptor) [10]: 0.33

B2: skelemin fragment: recombinant fragment spanning immunoglobulin C2-like motifs 3–7 of mouse skelemin, residues 1113–1666 (protein)
chain: T1 sequence (Q62234 1113-1666)
modifications: 125I label (IODO-GEN) where used as [125I]skelemin; left off: GST, end not stated, cleaved
- Skelemin binding to αIIbβ3 immobilized directly on plastic [11]: small amount
- Interaction of resting soluble αIIbβ3 with immobilized skelemin fragment ([12]; resting integrin, various concentrations): No interaction was detected
- Binding of DTT-treated soluble αIIbβ3 to immobilized skelemin fragment ([12]; αIIbβ3 activated with 3 mM DTT 15 min at 4 °C, 0-500 μg/mL): did not bind
